Test results: ChEMBL document CHEMBL4321819, “Simple Structural Modifications Converting a Bona fide MDM2 PROTAC Degrader into a Molecular Glue Molecule: A Cautionary Tale in the Design of PROTAC Degraders” (J Med Chem, 2019)
Activity calls are given as the source filed them. The rule behind the calls is not given here.

How the values were obtained:
[1] = system: RS4-11; assay: Antiproliferative activity against human RS4:11 cells expressing wild type p53 assessed as cell growth inhibition after 4 days by WST-8 assay; type: functional, cell-based; conditions: RS4-11, 96 h
Outline: (§1)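 Leukemia cells seeded at 10000–20000 cells/well, breast cancer lines at 5000–10000 cells/well. Serially diluted compound added, then 4 days at 37 °C, 5% CO2. Growth read with WST-8 reagent after at least 1 h, absorbance at 450 nm. RS4;11, MOLM-13 and breast lines were grown in RPMI 1640; MV-4-11 and HL-60 in IMDM; all with 10% FBS. Mean ± SE, at least three independent experiments.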

[2] = Antiproliferative activity against human RS4:11/IRMI-2 cells harboring p53 hotspot mutation Y236H/R249G assessed as cell growth inhibition after 4 days by WST-8 assay; type: functional, cell-based; conditions: RS4-11, 96 h; outline: as §1
[3] = biological target: T1, Protein cereblon/Eukaryotic peptide chain release factor GTP-binding subunit ERF3A/DNA damage-binding protein 1/Cullin-4A (Homo sapiens) (UniProt Q96SW2+Q16531+Q13619+P15170); assay: Protac activity at GSPT1/CUL4/DDB1/CRBN in human RS4:11 cells expressing wild type p53 assessed as decrease in GSPT1 protein level after 2 hrs by Western blot analysis; type: cell-based
T1 sequence (P15170 whole entry, looked up): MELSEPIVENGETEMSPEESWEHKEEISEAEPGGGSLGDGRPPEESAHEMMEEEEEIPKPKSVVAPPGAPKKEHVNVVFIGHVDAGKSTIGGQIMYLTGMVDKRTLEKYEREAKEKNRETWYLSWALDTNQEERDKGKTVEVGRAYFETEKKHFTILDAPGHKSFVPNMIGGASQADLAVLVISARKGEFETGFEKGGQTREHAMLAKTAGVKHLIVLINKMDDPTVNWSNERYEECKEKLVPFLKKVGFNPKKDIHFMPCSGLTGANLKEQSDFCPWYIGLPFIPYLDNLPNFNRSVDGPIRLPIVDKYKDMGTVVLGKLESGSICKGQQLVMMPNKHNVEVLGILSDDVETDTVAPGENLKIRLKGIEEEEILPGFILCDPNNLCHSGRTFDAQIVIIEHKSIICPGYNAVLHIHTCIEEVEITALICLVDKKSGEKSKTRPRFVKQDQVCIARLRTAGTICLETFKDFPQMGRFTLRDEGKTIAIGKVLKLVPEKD
T1 sequence (Q13619 whole entry, looked up): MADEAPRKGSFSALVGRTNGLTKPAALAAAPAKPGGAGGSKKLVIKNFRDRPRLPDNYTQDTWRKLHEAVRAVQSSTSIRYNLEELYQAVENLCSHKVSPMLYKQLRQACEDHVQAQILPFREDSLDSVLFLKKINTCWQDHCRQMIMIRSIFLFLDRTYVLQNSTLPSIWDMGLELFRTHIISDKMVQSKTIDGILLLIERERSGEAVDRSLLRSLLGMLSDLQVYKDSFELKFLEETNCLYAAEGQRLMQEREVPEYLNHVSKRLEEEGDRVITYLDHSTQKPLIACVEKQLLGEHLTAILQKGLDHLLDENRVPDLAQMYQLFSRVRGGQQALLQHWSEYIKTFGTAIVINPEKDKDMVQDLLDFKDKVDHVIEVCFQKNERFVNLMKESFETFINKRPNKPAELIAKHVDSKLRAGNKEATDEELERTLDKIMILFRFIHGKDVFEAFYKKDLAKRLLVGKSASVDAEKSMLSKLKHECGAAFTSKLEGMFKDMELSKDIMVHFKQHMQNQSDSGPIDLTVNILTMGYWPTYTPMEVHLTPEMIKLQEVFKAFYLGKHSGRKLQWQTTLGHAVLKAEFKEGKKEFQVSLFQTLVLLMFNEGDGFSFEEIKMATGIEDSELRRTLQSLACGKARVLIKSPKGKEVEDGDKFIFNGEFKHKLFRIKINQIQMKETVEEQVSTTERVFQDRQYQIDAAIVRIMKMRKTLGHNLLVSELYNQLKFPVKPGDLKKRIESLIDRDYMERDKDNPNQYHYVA
T1 sequence (Q16531 whole entry, looked up): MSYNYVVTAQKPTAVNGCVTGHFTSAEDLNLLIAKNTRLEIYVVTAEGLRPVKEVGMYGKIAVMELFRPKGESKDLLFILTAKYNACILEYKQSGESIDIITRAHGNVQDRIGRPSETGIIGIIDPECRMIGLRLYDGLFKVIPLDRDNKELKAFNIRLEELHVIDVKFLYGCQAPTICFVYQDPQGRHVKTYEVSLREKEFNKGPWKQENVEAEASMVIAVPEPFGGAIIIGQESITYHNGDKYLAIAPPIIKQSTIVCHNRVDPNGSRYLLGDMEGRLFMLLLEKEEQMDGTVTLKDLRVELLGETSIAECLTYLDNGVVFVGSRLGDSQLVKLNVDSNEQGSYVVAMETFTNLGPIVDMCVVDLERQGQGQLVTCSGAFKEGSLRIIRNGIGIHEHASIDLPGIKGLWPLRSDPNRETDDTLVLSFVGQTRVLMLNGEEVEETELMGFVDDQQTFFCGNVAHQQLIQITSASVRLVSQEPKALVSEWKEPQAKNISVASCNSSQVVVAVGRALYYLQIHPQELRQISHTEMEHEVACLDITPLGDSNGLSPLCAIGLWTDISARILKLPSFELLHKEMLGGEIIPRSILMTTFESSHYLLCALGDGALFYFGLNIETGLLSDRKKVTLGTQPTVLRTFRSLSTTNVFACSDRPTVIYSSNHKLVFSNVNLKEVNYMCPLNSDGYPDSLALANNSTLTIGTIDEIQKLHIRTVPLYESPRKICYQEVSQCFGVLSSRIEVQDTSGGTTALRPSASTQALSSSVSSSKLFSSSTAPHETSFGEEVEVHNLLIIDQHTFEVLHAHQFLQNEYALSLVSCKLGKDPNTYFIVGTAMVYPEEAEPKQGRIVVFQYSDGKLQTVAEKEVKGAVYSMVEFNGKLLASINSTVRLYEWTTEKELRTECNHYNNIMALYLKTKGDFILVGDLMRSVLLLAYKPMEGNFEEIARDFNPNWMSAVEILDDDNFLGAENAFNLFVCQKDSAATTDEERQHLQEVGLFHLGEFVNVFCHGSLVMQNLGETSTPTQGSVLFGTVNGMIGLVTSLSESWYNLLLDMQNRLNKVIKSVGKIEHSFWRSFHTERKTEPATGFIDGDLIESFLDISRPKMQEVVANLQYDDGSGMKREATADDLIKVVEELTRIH
T1 sequence (Q96SW2 whole entry, looked up): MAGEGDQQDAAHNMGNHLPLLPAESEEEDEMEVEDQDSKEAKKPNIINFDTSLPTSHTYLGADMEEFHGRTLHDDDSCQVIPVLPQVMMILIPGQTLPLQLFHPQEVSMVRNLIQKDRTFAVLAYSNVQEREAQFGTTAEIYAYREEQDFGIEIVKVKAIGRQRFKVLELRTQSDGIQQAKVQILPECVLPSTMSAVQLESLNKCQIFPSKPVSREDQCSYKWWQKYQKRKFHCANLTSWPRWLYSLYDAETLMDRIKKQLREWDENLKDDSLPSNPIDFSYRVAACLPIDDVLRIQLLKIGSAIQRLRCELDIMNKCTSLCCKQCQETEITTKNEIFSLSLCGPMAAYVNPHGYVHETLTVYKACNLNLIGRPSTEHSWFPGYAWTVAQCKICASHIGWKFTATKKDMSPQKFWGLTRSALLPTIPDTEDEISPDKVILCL
Outline: (§2)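 RS4;11 (wild-type p53) or RS4;11/IRMI-2 (MDM2 inhibitor-resistant derivative, mutant p53) cells kept in RPMI 1640 with 10% FBS at 37 °C, 5% CO₂. 2×10^6 cells/well treated at the indicated concentrations and times, then lysed in ice-cold lysis buffer with protease inhibitor. GSPT1 detected by Western blot with a specific antibody.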

[4] = biological target: T1, Protein cereblon/Eukaryotic peptide chain release factor GTP-binding subunit ERF3A/DNA damage-binding protein 1/Cullin-4A (Homo sapiens); assay: Protac activity at GSPT1/CUL4/DDB1/CRBN in human RS4:11/IRMI-2 cells harboring p53 hotspot mutation Y236H/R249G assessed as decrease in GSPT1 protein level after 2 hrs by Western blot analysis; type: cell-based; outline: as §2
[5] = biological target: Eukaryotic peptide chain release factor GTP-binding subunit ERF3A (Homo sapiens, UniProt P15170); assay: Induction of GSPT1 degradation in human RS4:11 cells measured after 24 hrs by Western blot analysis; type: cell-based
Eukaryotic peptide chain release factor GTP-binding subunit ERF3A, sequence (P15170 whole entry): as the sequence (P15170 whole entry, looked up) above

[6] = biological target: T1, Protein cereblon/Eukaryotic peptide chain release factor GTP-binding subunit ERF3A/DNA damage-binding protein 1/Cullin-4A (Homo sapiens); assay: Protac activity at GSPT1/CUL4/DDB1/CRBN in human RS4:11 cells expressing wild type p53 assessed as decrease in GSPT1 protein level at 1 to 3 uM after 24 hrs by Western blot analysis; type: cell-based; outline: as §2
[7] = biological target: T1, Protein cereblon/Eukaryotic peptide chain release factor GTP-binding subunit ERF3A/DNA damage-binding protein 1/Cullin-4A (Homo sapiens); assay: Protac activity at GSPT1/CUL4/DDB1/CRBN in human RS4:11/IRMI-2 cells harboring p53 hotspot mutation Y236H/R249G assessed as decrease in GSPT1 protein level at 1 to 3 uM after 24 hrs by Western blot analysis; type: cell-based; outline: as §2
[8] = biological target: E3 ubiquitin-protein ligase Mdm2 (Homo sapiens, UniProt Q00987); assay: Displacement of PMDM6-F fluorescent probe from human recombinant His-tagged MDM2 (1 to 118 residues) after 15 mins by fluorescence polarization assay
E3 ubiquitin-protein ligase Mdm2, sequence (Q00987 whole entry, the tested form may be a part): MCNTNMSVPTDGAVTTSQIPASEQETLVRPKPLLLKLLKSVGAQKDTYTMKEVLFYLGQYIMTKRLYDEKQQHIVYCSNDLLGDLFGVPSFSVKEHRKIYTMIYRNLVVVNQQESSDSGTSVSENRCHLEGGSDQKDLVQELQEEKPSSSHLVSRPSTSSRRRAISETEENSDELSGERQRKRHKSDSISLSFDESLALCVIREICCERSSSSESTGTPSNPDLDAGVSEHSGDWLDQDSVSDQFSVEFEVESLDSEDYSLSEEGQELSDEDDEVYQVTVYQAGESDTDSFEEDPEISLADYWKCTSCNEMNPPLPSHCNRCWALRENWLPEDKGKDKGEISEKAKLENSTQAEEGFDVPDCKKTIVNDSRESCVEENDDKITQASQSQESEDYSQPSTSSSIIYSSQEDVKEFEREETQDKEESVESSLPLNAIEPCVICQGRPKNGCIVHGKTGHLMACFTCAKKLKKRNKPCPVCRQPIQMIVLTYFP
Outline: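 Recombinant human His-tagged MDM2 (residues 1–118) with a FAM-labelled p53-based peptide as fluorescent probe; competitive fluorescence-polarization binding. Mean ± standard error from at least three independent experiments.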

[9] = system: RS4-11; assay: Antiproliferative activity against human RS4:11 cells expressing wild type p53 assessed as MDM2-independent cell growth inhibition after 4 days by WST-8 assay; type: functional, cell-based; conditions: RS4-11, 96 h; outline: as §1
[10] = Antiproliferative activity against human RS4:11/IRMI-2 cells harboring p53 hotspot mutation Y236H/R249G assessed as MDM2-independent cell growth inhibition after 4 days by WST-8 assay; type: functional, cell-based; conditions: RS4-11, 96 h; outline: as §1
[11] = system: RS4-11; assay: Antiproliferative activity against human RS4:11 cells expressing wild type p53 assessed as cell growth inhibition without interaction with cereblon after 4 days by WST-8 assay; type: functional, cell-based; conditions: RS4-11, 96 h; outline: as §1
[12] = Antiproliferative activity against human RS4:11/IRMI-2 cells harboring p53 hotspot mutation Y236H/R249G assessed as cell growth inhibition without interaction with cereblon after 4 days by WST-8 assay; type: functional, cell-based; conditions: RS4-11, 96 h; outline: as §1
[13] = system: MDA-MB-231; assay: Antiproliferative activity against human MDA-MB-231 cells harboring mutant p53 assessed as cell growth inhibition without interaction with cereblon after 4 days by WST-8 assay; type: functional, cell-based; conditions: MDA-MB-231, 96 h
[14] = system: MDA-MB-468; assay: Antiproliferative activity against human MDA-MB-468 cells harboring mutant p53 assessed as cell growth inhibition without interaction with cereblon after 4 days by WST-8 assay; type: functional, cell-based; conditions: MDA-MB-468, 96 h

Q: Which IC50 [1] does the source give for `O=C1CCC(N2Cc3c(CCCOCCOCCNC(=O)[C@@H]4NC5(CCCCC5)[C@@]5(C(=O)Nc6cc(Cl)ccc65)[C@H]4c4cccc(Cl)c4F)cccc3C2=O)C(=O)N1` (some centres not stated) here?
A: 4.9 nM

Q: And the IC50 [2]?
A: 4.9 nM

Q: What about the Activity [3] of the same molecule?
A: Active

Q: What about the Activity [4] of the same molecule?
A: Active

Q: And the DC50 [5]?
A: 1.2 nM

Q: Which results are given for `O=C1CCC(N2Cc3c(NC(=O)[C@@H]4NC5(CCCCC5)[C@@]5(C(=O)Nc6cc(Cl)ccc65)[C@H]4c4cccc(Cl)c4F)cccc3C2=O)C(=O)N1` (some centres not stated)?
A: IC50 [1]: 760 nM; IC50 [2]: 2580 nM; Activity [6]: Active; Activity [7]: Active; DC50 [5]: 2300 nM

Q: What does the source list for `O=C1CCC(N2Cc3c(CCCCNC(=O)[C@@H]4NC5(CCCCC5)[C@@]5(C(=O)Nc6cc(Cl)ccc65)[C@H]4c4cccc(Cl)c4F)cccc3C2=O)C(=O)N1` (some centres not stated)?
A: IC50 [1]: 2.5 nM; IC50 [2]: 2.6 nM; Activity [3]: Active; Activity [4]: Active; DC50 [5]: 1.1 nM

Q: Which IC50 [8] does the source give for `O=C1CCC(N2Cc3c(CCCCCNC(=O)[C@@H]4NC5(CCCCC5)[C@@]5(C(=O)Nc6ccccc65)[C@H]4c4ccccc4)cccc3C2=O)C(=O)N1` (some centres not stated) here?
A: > 20000 nM

Q: What about the IC50 [9] of the same molecule?
A: 48.6 nM

Q: What about the IC50 [10] of the same molecule?
A: 60.9 nM

Q: For `CN1C(=O)CCC(N2Cc3c(CCCCCNC(=O)[C@@H]4NC5(CCCCC5)[C@@]5(C(=O)Nc6cc(Cl)ccc65)[C@H]4c4cccc(Cl)c4F)cccc3C2=O)C1=O` (some centres not stated), which IC50 [11] is on record?
A: 2490 nM

Q: And the IC50 [12]?
A: 6850 nM

Q: And the IC50 [13]?
A: > 10000 nM

Q: What about the IC50 [14] of the same molecule?
A: > 10000 nM

Q: Which IC50 [1] does the source give for `O=C1CCC(N2Cc3c(CCCOCCNC(=O)[C@@H]4NC5(CCCCC5)[C@@]5(C(=O)Nc6cc(Cl)ccc65)[C@H]4c4cccc(Cl)c4F)cccc3C2=O)C(=O)N1` (some centres not stated) here?
A: 3.6 nM

Q: And the IC50 [2]?
A: 3.5 nM

Q: What about the Activity [3] of the same molecule?
A: Active

Q: What about the Activity [4] of the same molecule?
A: Active

Q: And the DC50 [5]?
A: 1.8 nM
